Assay results published in ChEMBL document CHEMBL4118145, “Structure-activity relationship investigation of Phe-Arg mimetic region of human glutaminyl cyclase inhibitors” (Bioorg Med Chem, 2018).

Experiments:
[1] = biological target: hERG (KCNH2) (Homo sapiens, UniProt Q12809); test: Inhibition of human ERG at 10 uM relative to control
How it was run: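 hERG channel blocking tested at 10 μM, reported as % inhibition.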

[2] = tested on: Mus musculus; test: In vivo inhibition of glutaminyl cyclase in ICR mouse brain extract assessed as decrease in levels of human pyroglutamyl-beta-amyloid (1 to 40) containing N-terminal pyroglutamte at position 3 at 25 mg/kg, icv measured next day by sandwich ELISA relative to control; format: functional; details: central
How it was run: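 Male ICR mice (25 g, n = 4) received icv injection of human Aβ3-40 (5 μL of 1 μg/μL in PBS, 5 µg) into deep cortical/hippocampal tissue via stereotaxic frame, then compound at 25 mg/kg icv. Brain extracts taken next day; Aβ N3pE-40 quantified by sandwich ELISA, expressed as % inhibition versus vehicle control.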

[3] = tested on: HT-22; test: Cytotoxicity against mouse HT22 cells assessed as decrease in cell viability at 10 uM by MTT assay relative to control; format: cell-based; details: ht-22, 10 µM
How it was run: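 HT-22 immortalized hippocampal neuronal cells incubated with compound at 10 μM; viability read by MTT assay and expressed as % of control.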

hERG (KCNH2), sequence (Q12809 whole entry): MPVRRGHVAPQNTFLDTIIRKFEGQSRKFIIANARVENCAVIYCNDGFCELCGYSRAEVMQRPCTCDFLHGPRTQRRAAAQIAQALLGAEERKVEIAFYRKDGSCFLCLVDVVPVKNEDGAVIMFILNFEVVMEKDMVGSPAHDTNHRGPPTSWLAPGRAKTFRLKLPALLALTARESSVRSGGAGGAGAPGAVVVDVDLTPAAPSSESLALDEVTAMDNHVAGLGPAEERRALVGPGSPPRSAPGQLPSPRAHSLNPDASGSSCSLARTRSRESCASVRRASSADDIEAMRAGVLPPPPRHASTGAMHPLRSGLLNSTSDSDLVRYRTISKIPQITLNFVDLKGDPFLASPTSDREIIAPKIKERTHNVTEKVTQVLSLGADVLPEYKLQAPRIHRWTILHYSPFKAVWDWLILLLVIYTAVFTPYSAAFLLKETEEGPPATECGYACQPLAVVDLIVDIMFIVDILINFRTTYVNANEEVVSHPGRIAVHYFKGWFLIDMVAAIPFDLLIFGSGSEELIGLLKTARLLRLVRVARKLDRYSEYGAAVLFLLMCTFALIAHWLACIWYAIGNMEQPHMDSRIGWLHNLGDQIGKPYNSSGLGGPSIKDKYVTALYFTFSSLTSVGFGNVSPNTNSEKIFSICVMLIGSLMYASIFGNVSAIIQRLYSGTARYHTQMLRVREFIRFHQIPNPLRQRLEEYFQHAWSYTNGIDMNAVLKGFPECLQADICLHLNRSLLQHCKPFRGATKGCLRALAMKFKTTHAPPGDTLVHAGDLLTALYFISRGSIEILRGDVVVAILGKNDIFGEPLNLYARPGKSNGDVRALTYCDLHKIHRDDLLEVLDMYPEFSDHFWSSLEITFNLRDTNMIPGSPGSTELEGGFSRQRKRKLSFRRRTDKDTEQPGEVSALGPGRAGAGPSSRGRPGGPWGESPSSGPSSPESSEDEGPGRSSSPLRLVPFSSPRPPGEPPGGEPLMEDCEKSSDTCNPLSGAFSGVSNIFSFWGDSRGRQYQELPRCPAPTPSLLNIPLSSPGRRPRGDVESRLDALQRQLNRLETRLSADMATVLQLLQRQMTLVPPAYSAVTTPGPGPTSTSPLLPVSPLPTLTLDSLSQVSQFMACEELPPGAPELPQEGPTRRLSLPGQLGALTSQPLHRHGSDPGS

| SMILES | inhibition at 10 µM [1] | inhibition in vivo at 25 mg/kg [2] | Activity [3] |
| --- | --- | --- | --- |
| COc1ccc(NC(=S)NCCCn2cncc2C)cc1OCCCCC1CCNCC1 | 35.1% | 14.4% | 100% |
| Cc1cncn1CCCNC(=S)Nc1ccc(OCC(=O)NC2CCN(CCN)CC2)cc1 | 19.9% |  | 100% |
| COc1ccc(NC(=S)NCCCn2cncc2C)cc1OCCCC1CCNCC1 | 25.6% | 5.5% | 100% |
| Cc1cncn1CCCNC(=S)Nc1ccc(/C=C/C(=O)N2CCN(CCN)CC2)cc1 | 7.2% | 22.9% | 100% |
| COc1ccc(NC(=S)NCCCn2cncc2C)cc1OCCCN | 8.8% | 12.8% | 100% |
| COc1ccc(NC(=S)NCCCn2cncc2C)cc1OCCCCN | 2.8% | 36.6% | 100% |
| COc1ccc(NC(=S)NCCCn2cncc2C)cc1OCCN | 15.3% | 35.3% | 100% |
| COc1ccc(NC(=S)NCCCn2cncc2C)cc1OCCC1CCNCC1 | 14.9% | 1.8% | 100% |
